Experimental data from ChEMBL document CHEMBL4196091 (Eur J Med Chem, 2018).
Active and inactive are the calls of the source. The rule behind the calls is not given here.

How the values were obtained:
A549 [1] = test: Cell cycle arrest in human A549 cells assessed as accumulation at G2/M phase at 3 nM after 24 hrs by propidium iodide staining based flow cytometry; assay type: functional
Method in brief: (§1)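 A549 cells maintained in DMEM (1 g/L glucose, 2 mM glutamine, penicillin/streptomycin/amphotericin B, 10% FBS) and treated for 24 h. Cells were then fixed, RNase-treated and stained with propidium iodide. DNA content was measured by flow cytometry to give cell-cycle phase distribution, including a sub-G1 peak. Data are means (±SD) of two experiments.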

HT-29 [2] = test: Antiproliferative activity against human HT-29 cells after 2 days by MTT assay; assay type: functional, cell-based; conditions: HT-29, 48 h
MCF7 = test: Antiproliferative activity against human MCF7 cells after 2 days by MTT assay; assay type: functional, cell-based; conditions: MCF7, 48 h
A549 [3] = test: Antiproliferative activity against human A549 cells after 2 days by MTT assay; assay type: functional, cell-based; conditions: A549, 48 h
HEK293 = test: Antiproliferative activity against HEK293 cells after 2 days by MTT assay; assay type: ADME, cell-based; conditions: Homo sapiens, HEK293, 48 h
A549 [4] = test: Cell cycle arrest in human A549 cells assessed as accumulation at sub-G0 phase at 20 nM after 24 hrs by propidium iodide staining based flow cytometry (reference value: 2 +/- 1%); assay type: functional; method in brief: as §1
A549 [5] = test: Cell cycle arrest in human A549 cells assessed as accumulation at G0/G1 phase at 20 nM after 24 hrs by propidium iodide staining based flow cytometry (reference value: 73 +/- 3%); assay type: functional; method in brief: as §1
A549 [6] = test: Cell cycle arrest in human A549 cells assessed as accumulation at S phase at 20 nM after 24 hrs by propidium iodide staining based flow cytometry (reference value: 15 +/- 6%); assay type: functional; method in brief: as §1
A549 [7] = test: Cell cycle arrest in human A549 cells assessed as accumulation at G2/M phase at 20 nM after 24 hrs by propidium iodide staining based flow cytometry (reference value: 11 +/- 4%); assay type: functional; method in brief: as §1
HT-29 [8] = test: Downregulation of c-Myc gene expression in human HT-29 cells assessed as c-Myc mRNA level at 9 nM after 48 hrs by RT-PCR method (reference value: 100%); assay type: functional
Method in brief: (§2)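 HT-29 cells were taken at 70–80% confluence and seeded at 1.5 x 10^5 per well. After 24 h they were exposed to compound for 48 h. Total RNA was isolated and TaqMan RT-qPCR run for VEGF-A, c-MYC and hTERT, normalized to β-actin. Expression is given as percent of DMSO control, with at least three measurements and one-sample t-tests.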

HT-29 [9] = test: Downregulation of hTERT gene expression in human HT-29 cells assessed as hTERT mRNA level at 9 nM after 48 hrs by RT-PCR method (reference value: 100%); assay type: functional; method in brief: as §2
HT-29 [10] = test: Downregulation of VEGF gene expression in human HT-29 cells assessed as VEGF mRNA level at 9 nM after 48 hrs by RT-PCR method (reference value: 100%); assay type: functional; method in brief: as §2
HT-29 [11] = test: Inhibition of VEGF protein secretion in human HT-29 cells assessed as VEGF protein level at 9 nM after 48 hrs by ELISA (reference value: 100%); assay type: functional; set-up: scale not given: the % may be the effect or the level left
HT-29 [12] = test: Downregulation of c-Myc gene expression in human HT-29 cells assessed as c-Myc mRNA level at 5 nM after 48 hrs by RT-PCR method (reference value: 100%); assay type: functional; method in brief: as §2
HT-29 [13] = test: Downregulation of hTERT gene expression in human HT-29 cells assessed as hTERT mRNA level at 5 nM after 48 hrs by RT-PCR method (reference value: 100%); assay type: functional; method in brief: as §2
HT-29 [14] = test: Downregulation of VEGF gene expression in human HT-29 cells assessed as VEGF mRNA level at 5 nM after 48 hrs by RT-PCR method (reference value: 100%); assay type: functional; method in brief: as §2
HT-29 [15] = test: Inhibition of VEGF protein secretion in human HT-29 cells assessed as VEGF protein level at 5 nM after 48 hrs by ELISA (reference value: 100%); assay type: functional; set-up: scale not given: the % may be the effect or the level left
A549 [16] = test: Cell cycle arrest in human A549 cells assessed as accumulation at sub-G0 phase at 50 nM after 24 hrs by propidium iodide staining based flow cytometry (reference value: 2 +/- 1%); assay type: functional; method in brief: as §1
A549 [17] = test: Cell cycle arrest in human A549 cells assessed as accumulation at G0/G1 phase at 50 nM after 24 hrs by propidium iodide staining based flow cytometry (reference value: 73 +/- 3%); assay type: functional; method in brief: as §1
A549 [18] = test: Cell cycle arrest in human A549 cells assessed as accumulation at S phase at 50 nM after 24 hrs by propidium iodide staining based flow cytometry (reference value: 15 +/- 6%); assay type: functional; method in brief: as §1
A549 [19] = test: Cell cycle arrest in human A549 cells assessed as accumulation at G2/M phase at 50 nM after 24 hrs by propidium iodide staining based flow cytometry (reference value: 11 +/- 4%); assay type: functional; method in brief: as §1
HT-29 [20] = test: Downregulation of c-Myc gene expression in human HT-29 cells assessed as c-Myc mRNA level at 2 nM after 48 hrs by RT-PCR method (reference value: 100%); assay type: functional; method in brief: as §2
HT-29 [21] = test: Downregulation of hTERT gene expression in human HT-29 cells assessed as hTERT mRNA level at 2 nM after 48 hrs by RT-PCR method (reference value: 100%); assay type: functional; method in brief: as §2
HT-29 [22] = test: Downregulation of VEGF gene expression in human HT-29 cells assessed as VEGF mRNA level at 2 nM after 48 hrs by RT-PCR method (reference value: 100%); assay type: functional; method in brief: as §2
HT-29 [23] = test: Inhibition of VEGF protein secretion in human HT-29 cells assessed as VEGF protein level at 2 nM after 48 hrs by ELISA (reference value: 100%); assay type: functional; set-up: scale not given: the % may be the effect or the level left
HT-29 [24] = test: Downregulation of c-Myc gene expression in human HT-29 cells assessed as c-Myc mRNA level at 0.5 nM after 48 hrs by RT-PCR method (reference value: 100%); assay type: functional; method in brief: as §2
HT-29 [25] = test: Downregulation of hTERT gene expression in human HT-29 cells assessed as hTERT mRNA level at 0.5 nM after 48 hrs by RT-PCR method (reference value: 100%); assay type: functional; method in brief: as §2
HT-29 [26] = test: Downregulation of VEGF gene expression in human HT-29 cells assessed as VEGF mRNA level at 0.5 nM after 48 hrs by RT-PCR method (reference value: 100%); assay type: functional; method in brief: as §2
HT-29 [27] = test: Inhibition of VEGF protein secretion in human HT-29 cells assessed as VEGF protein level at 0.5 nM after 48 hrs by ELISA (reference value: 100%); assay type: functional; set-up: scale not given: the % may be the effect or the level left
HT-29 [28] = test: Downregulation of c-Myc gene expression in human HT-29 cells assessed as c-Myc mRNA level at 30 nM after 48 hrs by RT-PCR method (reference value: 100%); assay type: functional; method in brief: as §2
HT-29 [29] = test: Downregulation of hTERT gene expression in human HT-29 cells assessed as hTERT mRNA level at 30 nM after 48 hrs by RT-PCR method (reference value: 100%); assay type: functional; method in brief: as §2
HT-29 [30] = test: Downregulation of VEGF gene expression in human HT-29 cells assessed as VEGF mRNA level at 30 nM after 48 hrs by RT-PCR method (reference value: 100%); assay type: functional; method in brief: as §2
HT-29 [31] = test: Inhibition of VEGF protein secretion in human HT-29 cells assessed as VEGF protein level at 30 nM after 48 hrs by ELISA (reference value: 100%); assay type: functional; set-up: scale not given: the % may be the effect or the level left
HT-29 [32] = test: Downregulation of c-Myc gene expression in human HT-29 cells assessed as c-Myc mRNA level at 40 nM after 48 hrs by RT-PCR method (reference value: 100%); assay type: functional; method in brief: as §2
HT-29 [33] = test: Downregulation of c-Myc gene expression in human HT-29 cells assessed as c-Myc mRNA level at 10 nM after 48 hrs by RT-PCR method (reference value: 100%); assay type: functional; method in brief: as §2
HT-29 [34] = test: Downregulation of hTERT gene expression in human HT-29 cells assessed as hTERT mRNA level at 40 nM after 48 hrs by RT-PCR method (reference value: 100%); assay type: functional; method in brief: as §2
HT-29 [35] = test: Downregulation of hTERT gene expression in human HT-29 cells assessed as hTERT mRNA level at 10 nM after 48 hrs by RT-PCR method (reference value: 100%); assay type: functional; method in brief: as §2
HT-29 [36] = test: Downregulation of VEGF gene expression in human HT-29 cells assessed as VEGF mRNA level at 40 nM after 48 hrs by RT-PCR method (reference value: 100%); assay type: functional; method in brief: as §2
HT-29 [37] = test: Downregulation of VEGF gene expression in human HT-29 cells assessed as VEGF mRNA level at 10 nM after 48 hrs by RT-PCR method (reference value: 100%); assay type: functional; method in brief: as §2
HT-29 [38] = test: Inhibition of VEGF protein secretion in human HT-29 cells assessed as VEGF protein level at 40 nM after 48 hrs by ELISA (reference value: 100%); assay type: functional; set-up: scale not given: the % may be the effect or the level left
HT-29 [39] = test: Inhibition of VEGF protein secretion in human HT-29 cells assessed as VEGF protein level at 10 nM after 48 hrs by ELISA (reference value: 100%); assay type: functional; set-up: scale not given: the % may be the effect or the level left

SMILES | IC50 (HT-29 [2]) [nM] | IC50 (MCF7) [nM] | IC50 (A549 [3]) [nM] | Activity (A549 [1]) | IC50 (HEK293) [nM] | Activity (A549 [4]) [%] | Activity (A549 [5]) [%] | Activity (A549 [6]) [%] | Activity (A549 [7]) [%] | Activity (A549 [16]) [%] | Activity (A549 [17]) [%] | Activity (A549 [18]) [%] | Activity (A549 [19]) [%] | further results
COc1cc2c(c(OC)c1OC)-c1ccc(OC)c(=O)cc1[C@@H](NC(=O)c1ccc(Br)cc1)CC2 | 11.4 | 8.9 | 4.2 | Active | 7.8 | 4 | 25 | 16 | 56 | – | – | – | – | Activity (HT-29 [8]): 41%; Activity (HT-29 [9]): >100%; Activity (HT-29 [10]): 37%; Activity (HT-29 [11]): 62%
COc1cc2c(c(OC)c1OC)-c1ccc(OC)c(=O)cc1[C@@H](NC(=O)c1ccccc1Br)CC2 | 5.8 | 7.6 | 13 | Active | 8.5 | 4 | 27 | 22 | 47 | – | – | – | – | Activity (HT-29 [12]): 50%; Activity (HT-29 [13]): 88%; Activity (HT-29 [14]): 57%; Activity (HT-29 [15]): 80%
COc1cc2c(c(OC)c1OC)-c1ccc(OC)c(=O)cc1[C@@H](NC(=O)c1cccc(C)c1)CC2 | 2.23 | 5.6 | 8.7 | – | 3.1 | – | – | – | – | 16 | 29 | 10 | 45 | Activity (HT-29 [20]): 44%; Activity (HT-29 [21]): 74%; Activity (HT-29 [22]): 53%; Activity (HT-29 [23]): 76%
COc1cc2c(c(OC)c1OC)-c1ccc(OC)c(=O)cc1[C@@H](NC(C)=O)CC2 [COLCHICINE] | – | – | 12.2 | – | – | – | – | – | – | 3 | 27 | 11 | 59 | Activity (HT-29 [32]): 32%; Activity (HT-29 [33]): >100%; Activity (HT-29 [34]): 50%; Activity (HT-29 [35]): >100%; Activity (HT-29 [36]): 41%; Activity (HT-29 [37]): >100%; Activity (HT-29 [38]): 61%; Activity (HT-29 [39]): 100%

Now from value to compound, other results behind:

IC50 (HT-29 [2]) [nM] | IC50 (MCF7) [nM] | IC50 (A549 [3]) [nM] | SMILES | Activity (A549 [1]) | IC50 (HEK293) [nM] | Activity (A549 [4]) [%] | Activity (A549 [5]) [%] | Activity (A549 [6]) [%] | Activity (A549 [7]) [%] | Activity (A549 [16]) [%] | Activity (A549 [17]) [%] | Activity (A549 [18]) [%] | Activity (A549 [19]) [%] | further results
0.56 | 0.363 | 14 | COc1cc2c(c(OC)c1OC)-c1ccc(OC)c(=O)cc1[C@@H](NC(=O)c1cccc(Br)c1)CC2 | Active | 1.1 | 4 | 29 | 16 | 51 | – | – | – | – | Activity (HT-29 [24]): 34%; Activity (HT-29 [25]): 91%; Activity (HT-29 [26]): 61%; Activity (HT-29 [27]): 79%
32.7 | 24 | 36 | COc1cc2c(c(OC)c1OC)-c1ccc(OC)c(=O)cc1[C@@H](NC(=O)c1ccc(C(C)(C)C)cc1)CC2 | – | 58 | – | – | – | – | – | – | – | – | Activity (HT-29 [28]): 82%; Activity (HT-29 [29]): >100%; Activity (HT-29 [30]): 73%; Activity (HT-29 [31]): 61%
